Converted amounts (≈) assume the structure as drawn.
Assays:
[1] = Lipophilicity, log D of the compound by chromatography; assay type: physicochemical
[2] = Intrinsic clearance in human hepatocytes assessed per million cells; assay type: ADME, cell-based, Hepatocyte; details: read-out: CLH
[3] = Solubility of the compound in phosphate buffer at pH 7.4 using solid sample at 23 degreeC; assay type: physicochemical
Summary of the method: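 Solubility measured in 0.1 M phosphate buffer at pH 7.4 and 23 °C, starting from crystalline solid.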

[4] = Solubility of the compound in phosphate buffer at pH 7.4 using liquid sample at 20 degreeC; assay type: physicochemical
Summary of the method: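 Solubility measured in 0.1 M phosphate buffer at pH 7.4 and 20 °C, starting from a 10 mM DMSO stock solution.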

[5] = Cmax in Wistar Han rat plasma at 0.1 umol/kg, administered as dry powder inhalation by LC-MS/MS analysis; assay type: ADME; design: dose 0.1 umol/kg, route respiratory (INHALATION); details: inhaled or intranasal
[6] = Mean residence time in Wistar Han rat lung at 0.1 umol/kg, administered as dry powder inhalation by LC-MS/MS analysis; assay type: ADME, tissue-based; details: inhaled or intranasal
[7] = Thermodynamic solubility of the compound in human intestinal fluid; assay type: physicochemical; details: read-out: Therm_solubility
[8] = Intrinsic clearance in Wistar Han rat hepatocytes assessed per 10^6 cells; assay type: ADME, cell-based, Hepatocyte; details: read-out: CLH
[9] = AUC (0 to infinity) in Wistar Han rat lung at 0.1 umol/kg, administered as dry powder inhalation by LC-MS/MS analysis; assay type: ADME; design: dose 0.1 umol/kg, route respiratory (INHALATION), time infinity; details: inhaled or intranasal
Lung [10] = assay: Drug uptake in Wistar Han rat lung at 0.1 umol/kg, administered as dry powder inhalation after 4 hrs by LC-MS/MS analysis; assay type: ADME; details: in vivo, inhaled_or_intranasal
[11] = Volume of distribution at steady state in Wistar Han rat at 1 umol/kg, iv administered as bolus dose by LC-MS/MS analysis; assay type: ADME, organism-based; details: in vivo, read-out: Vdss
[12] = Oral bioavailability in Wistar Han rat administered via gavage by LC-MS/MS analysis; assay type: ADME, organism-based; details: in vivo
Rattus norvegicus = assay: Toxicity in inhaled CRL:CD Sprague Dawley rat model of sephadex induced lung edema assessed as induction of thymic involution administered once per day for 3 days; details: in vivo, inhaled_or_intranasal, 72 h
Summary of the method: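 Thymic involution scored in the same Sephadex-challenged rats dosed by inhalation, as a sensitive marker of systemic GR agonism.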

[13] = Terminal half life in Wistar Han rat 1 umol/kg, iv administered as bolus dose by LC-MS/MS analysis; assay type: ADME, organism-based; details: in vivo, read-out: beta t1/2 (converted)
Lung [14] = assay: Drug uptake in Wistar Han rat lung at 0.1 umol/kg, administered as dry powder inhalation after 24 hrs by LC-MS/MS analysis; assay type: ADME, tissue-based; details: in vivo, inhaled_or_intranasal
[15] = Apparent terminal half life in Wistar Han rat lung at 0.1 umol/kg, administered as dry powder inhalation by LC-MS/MS analysis; assay type: ADME; details: inhaled or intranasal, read-out: betat1/2(app) (converted)
[16] = Clearance in Wistar Han rat at 1 umol/kg, iv administered as bolus dose by LC-MS/MS analysis; assay type: ADME, organism-based; details: in vivo

Row | Structure (SMILES) | chromatographic logD [1] | hepatocyte CLint [2] [µL/min/1e6 cells] | solubility thermodynamic [3] [µM] | solubility [4] [µM] | Cmax [5] [nM] | MRT [6] [h] | solubility thermodynamic [7] [µM] | hepatocyte CLint [8] [µL/min/1e6 cells] | AUC(0-inf) [9] [µM·h] | Drug uptake (Lung [10]) [%ID] | Vd [11] [L/kg] | bioavailability [12] [%] | ED25 (Rattus norvegicus) [mg/kg] | half-life [13] [h] | Drug uptake (Lung [14]) [%ID] | half-life [15] [h] | clearance [16] [mL/min/kg]
1 | C[C@H](NC(=O)C(C)(F)F)[C@H](Oc1ccc2c(cnn2-c2cccc(C(=O)N[C@H]3CCS(=O)(=O)C3)c2)c1)c1ccc2c(c1)OCCO2 | 3.6 | 23 | 0.68 (≈ 0.445 µg/mL) | 0.01 (≈ 0.00655 µg/mL) |  |  |  |  |  |  |  |  |  |  |  |  | 
2 | C[C@H](NC(=O)C(C)(F)F)[C@H](Oc1ccc2c(cnn2-c2cccc(C(=O)N[C@@H]3CCS(=O)(=O)C3)c2)c1)c1ccc2c(c1)OCCO2 | 3.6 | 22 | < 0.1 | < 0.01 | 4.9 | 210 | 0.3 (≈ 0.196 µg/mL) | 31 | 5200 | 93 | 2.8 | < 0.1 | > 0.13 | 0.3 | 91 | 179 | 
3 | C[C@H](NC(=O)C(C)(F)F)[C@H](Oc1ccc2c(cnn2-c2cccc(C(=O)N[C@H]3CCOC3)c2)c1)c1ccc2c(c1)OCCO2 | 3.7 | 30 | 0.09 (≈ 0.0546 µg/mL) | 1.3 (≈ 0.789 µg/mL) |  |  |  |  |  |  |  |  |  |  |  |  | 
4 | C[C@H](NC(=O)C(C)(F)F)[C@H](Oc1ccc2c(cnn2-c2cccc(C(=O)N[C@H]3CCOC3)c2)c1)c1ccc2c(c1)OCOC2 | 3.6 | 26 | 0.03 (≈ 0.0182 µg/mL) | 0.11 (≈ 0.0667 µg/mL) |  |  |  |  |  |  |  |  |  |  |  |  | 
5 | C[C@H](NC(=O)C(C)(F)F)[C@H](Oc1ccc2c(cnn2-c2cccc(C(=O)NCc3cccnc3)c2)c1)c1ccc2c(c1)OCCO2 | 3.7 | 21 | 0.23 (≈ 0.144 µg/mL) | < 0.1 | 21 | 2.6 | 2.1 (≈ 1.32 µg/mL) | 25 | 26 | 4.1 | 0.97 | 0.16 | 0.012 | 0.2 | 0.18 | 4.9 | 68
6 | C[C@H](NC(=O)C(C)(F)F)[C@H](Oc1ccc2c(cnn2-c2cccc(C(=O)NCc3cccnc3)c2)c1)c1ccc2c(c1)OCOC2 | 3.6 | 21 | 0.02 (≈ 0.0126 µg/mL) | < 0.1 | 12 | 10 | 1.3 (≈ 0.816 µg/mL) | 25 | 190 | 41 | 0.81 | 0.3 | 0.027 | 0.1 | 8.6 | 9 | 73
7 | C[C@H](NC(=O)C(C)(F)F)[C@H](Oc1ccc2c(cnn2-c2cccc(C(=O)N[C@@H]3CCOC3=O)c2)c1)c1ccc2c(c1)OCCO2 | 3.6 | 17 | 0.22 (≈ 0.137 µg/mL) | 0.16 (≈ 0.0993 µg/mL) |  |  |  |  |  |  |  |  |  |  |  |  | 
8 | C[C@H](NC(=O)C(F)(F)F)[C@H](Oc1ccc2c(cnn2-c2ccc(F)cc2)c1)c1ccccc1 | 6.1 | < 2.1 |  |  |  |  |  |  |  |  |  |  |  |  |  |  | 
9 | C[C@H](NC(=O)C(C)(F)F)[C@H](Oc1ccc2c(cnn2-c2cccc(C(=O)N[C@@H]3CCOC3=O)c2)c1)c1ccccc1 | 3.9 |  | 0.12 (≈ 0.0675 µg/mL) | 2 (≈ 1.13 µg/mL) |  |  |  |  |  |  |  |  |  |  |  |  | 
10 | C[C@H](NC(=O)C(F)(F)F)[C@H](Oc1ccc2c(cnn2-c2ccc(F)cc2)c1)c1ccc2c(c1)OCCO2 | 5.7 |  |  |  |  |  |  |  |  |  |  |  |  |  |  |  | 
11 | C[C@H](NC(=O)C(C)(F)F)[C@H](Oc1ccc2c(cnn2-c2ccc(F)cc2)c1)c1ccc2c(c1)COCO2 | 5.4 | 20 |  |  |  |  |  |  |  |  |  |  |  |  |  |  | 
12 | C[C@H](NC(=O)C(C)(F)F)[C@H](Oc1ccc2c(cnn2-c2cccc(C(=O)N3CCC[C@@H]3C(N)=O)c2)c1)c1ccc2c(c1)OCCO2 | 2.9 | 11 |  | 47 (≈ 29.8 µg/mL) |  |  |  |  |  |  |  |  |  |  |  |  | 
13 | C[C@H](NC(=O)C(C)(F)F)[C@H](Oc1ccc2c(cnn2-c2cccc(C(=O)N3CCC[C@H]3C(N)=O)c2)c1)c1ccccc1 | 3.3 |  |  | 85 (≈ 48.9 µg/mL) |  |  |  |  |  |  |  |  |  |  |  |  | 

— ChEMBL document CHEMBL4028861, “Selective Nonsteroidal Glucocorticoid Receptor Modulators for the Inhaled Treatment of Pulmonary Diseases” (J Med Chem, 2017)
